Measured values collected from several papers.
Compare with care: the assays were run in different laboratories.
Target: Mitogen-activated protein kinase kinase kinase 5 (MAP3K5, Homo sapiens, UniProt Q99683)
Residues used in one study (Q99683 1-1374): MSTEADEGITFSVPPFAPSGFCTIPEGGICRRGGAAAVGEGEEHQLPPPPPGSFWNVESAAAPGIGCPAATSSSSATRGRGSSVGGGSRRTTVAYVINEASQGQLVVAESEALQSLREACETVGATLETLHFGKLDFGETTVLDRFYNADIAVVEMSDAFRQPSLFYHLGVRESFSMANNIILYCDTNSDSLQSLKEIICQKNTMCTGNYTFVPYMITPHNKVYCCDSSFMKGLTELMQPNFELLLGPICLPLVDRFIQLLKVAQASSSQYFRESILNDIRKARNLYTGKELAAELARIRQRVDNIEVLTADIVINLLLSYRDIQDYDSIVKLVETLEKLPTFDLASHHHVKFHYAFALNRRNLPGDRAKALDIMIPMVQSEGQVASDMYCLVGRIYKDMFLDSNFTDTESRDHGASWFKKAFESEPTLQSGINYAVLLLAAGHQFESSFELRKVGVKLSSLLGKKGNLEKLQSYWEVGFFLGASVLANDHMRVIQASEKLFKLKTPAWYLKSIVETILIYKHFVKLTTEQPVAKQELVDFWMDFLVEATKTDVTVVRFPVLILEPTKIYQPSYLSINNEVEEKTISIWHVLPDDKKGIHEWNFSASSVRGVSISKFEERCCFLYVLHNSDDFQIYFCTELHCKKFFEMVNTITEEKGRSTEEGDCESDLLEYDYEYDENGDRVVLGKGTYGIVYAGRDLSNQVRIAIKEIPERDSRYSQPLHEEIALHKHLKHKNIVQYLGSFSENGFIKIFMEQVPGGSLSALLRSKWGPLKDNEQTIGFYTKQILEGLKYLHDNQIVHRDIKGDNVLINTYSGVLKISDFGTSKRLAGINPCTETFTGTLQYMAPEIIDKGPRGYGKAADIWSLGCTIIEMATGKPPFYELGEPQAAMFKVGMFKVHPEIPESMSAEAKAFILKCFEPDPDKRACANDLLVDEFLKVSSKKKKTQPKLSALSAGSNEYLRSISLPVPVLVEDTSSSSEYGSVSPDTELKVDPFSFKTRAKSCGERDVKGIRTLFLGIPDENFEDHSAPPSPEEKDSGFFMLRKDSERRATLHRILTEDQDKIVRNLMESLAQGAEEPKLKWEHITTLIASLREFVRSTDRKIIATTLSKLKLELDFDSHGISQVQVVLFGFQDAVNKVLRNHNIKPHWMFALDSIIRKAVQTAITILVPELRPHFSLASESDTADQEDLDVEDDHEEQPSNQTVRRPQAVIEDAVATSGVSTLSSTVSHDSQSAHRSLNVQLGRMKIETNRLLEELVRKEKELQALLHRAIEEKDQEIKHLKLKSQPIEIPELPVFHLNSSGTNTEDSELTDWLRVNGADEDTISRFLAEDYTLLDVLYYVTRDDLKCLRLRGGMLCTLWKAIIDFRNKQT

Compound | observed | mode | method | cells | tested at | endpoint | value
Cc1ccc(Nc2nccc(N(C)c3ccc4c(C)n(C)nc4c3)n2)cc1S(N)(=O)=O | enzyme activity | inhibitor |  |  | 0.3 µM | inhibition | 6%
CCN1CCN(Cc2ccc(NC(=O)c3ccc(C)c(/C=C/c4cnc5[nH]ccc5c4OC)c3)cc2C(F)(F)F)CC1 | target engagement in cells | inhibitor | chemoproteomics | A-375 | 0.5 µM | inhibition | -26.3%
CS(=O)(=O)N1CCCC(NC(=O)[C@H](CCC2CCCCC2)NC(=O)c2ccc(CNc3ncnc4c3nnn4-c3ccccc3)cc2)C1 (stereo partly drawn) | cell-free assay |  | competition with immobilised ligand |  | 0.1 µM | remaining binding | 100%
CNC(=O)c1cc(Oc2ccc(NC(=O)Nc3ccc(Cl)c(C(F)(F)F)c3)cc2)ccn1 | enzyme activity | inhibitor |  |  | 0.3 µM | inhibition | 0%
Cn1nc(C(=O)NCc2ccc(C(=O)O)cc2)cc1-c1ccc2[nH]ccc2c1 | cell-free assay |  | competition with immobilised ligand |  | 0.1 µM | remaining binding | 86%
CN1CCC2(CC1)NC(=O)c1c(c3ccc(Cl)c(Cl)c3n1C)C2C#N (racemic) | thermal stability |  | DSF |  | 10 µM | ΔTm | 0.3 °C
Cc1sc(C(=O)NC2COC2)cc1-n1cc(NC(=O)Nc2c(F)cccc2Cl)cn1 | enzyme activity | inhibitor |  |  | 10 µM | remaining activity | 94%
CN(C(=O)c1ccccc1)c1cc(N(C)c2ccc3c(c2)CCc2ccc(C(=O)NCCN4CCOCC4)cc2C3=O)ccc1F | cell-free assay |  | competition with immobilised ligand |  | 1 µM | remaining binding | 100%
Cn1c(=O)n(-c2ccc(C(C)(C)C#N)cc2)c2c3cc(-c4cnc5ccccc5c4)ccc3ncc21 | enzyme activity | inhibitor |  |  | 10 µM | remaining activity | 106%
CNC(=O)Nc1ccc2c(c1)[C@@]1(CC2)OC(=O)N(CC(=O)N(Cc2ccc(F)cc2)[C@@H](C)C(F)(F)F)C1=O | cell-free assay |  | competition with immobilised ligand |  | 1 µM | remaining binding | 100%
CCN1CCC2(CC1)NC(=O)c1c(c3ccc(Cl)c(Cl)c3n1C)C2C#N (racemic) | thermal stability |  | DSF |  | 10 µM | ΔTm | 0.1 °C
CC(C)(C)c1nc(-c2cccc(NS(=O)(=O)c3c(F)cccc3F)c2F)c(-c2ccnc(N)n2)s1 | enzyme activity | inhibitor | radiometric |  | 1 µM | remaining activity | 98%
CC(C)c1ccc(NC(=O)c2cccs2)c(-c2nc3ccccc3[nH]c2=O)c1 | enzyme activity | inhibitor |  |  | 1 µM | activity vs control | 107%
CNCc1ccc(-c2cc(-c3nc(-c4ccc(S(=O)(=O)C(C)C)cc4)cnc3N)on2)cc1 | enzyme activity | inhibitor |  |  | 0.4 µM | inhibition | 0%
N#CC1c2c([nH]c3c(Cl)c(Cl)ccc23)C(=O)NC12CCCCC2 (racemic) | thermal stability |  | DSF |  | 10 µM | ΔTm | 0.6 °C
CCCCNc1ncc2c(-c3ccc(F)cc3)nn(C[C@H]3CC[C@H](N)CC3)c2n1 | target engagement in cells | inhibitor | chemoproteomics |  | 20 mM | inhibition | -10.7%
CCN1CCN(Cc2ccc(NC(=O)c3ccc(C)c(Oc4ccnc5[nH]ccc45)c3)cc2C(F)(F)F)CC1 | target engagement in cells | inhibitor | chemoproteomics | A-375 | 0.5 µM | inhibition | -10.5%
FC(F)c1nc2ccccc2n1-c1nc(N2CCOCC2)nc(N2CCOCC2)n1 | enzyme activity | inhibitor |  |  | 10 µM | remaining activity | 90%

Compound | observed | mode | method | cells | tested at | endpoint | value
CNCc1ccccc1-c1csc([C@@H](C)Nc2nc(C)nc3cc(OC)c(OC)cc23)c1 | cell-free assay |  | competition with immobilised ligand |  | 1 µM | remaining binding | 91%
Cn1c2c(c3ccc(Cl)c(Cl)c31)C(C#N)C1(CCOCC1)NC2=O (stereo not drawn) | thermal stability |  | DSF |  | 10 µM | ΔTm | 0.4 °C
FC(F)(F)Oc1cccc(-c2cnc3ccc(-c4ccncc4)nn23)c1 | enzyme activity | inhibitor | radiometric |  | 5 µM | activity vs control | 104%
Cn1c2c(c3ccc(Cl)c(Cl)c31)C(C#N)C(C)(C)NC2=O (stereo not drawn) | thermal stability |  | DSF |  | 10 µM | ΔTm | 2.6 °C
N#CCCc1ccc2c(c1)-c1[nH]c3ccc([N+](=O)[O-])cc3c1CC(=O)N2 | cell-free assay |  |  |  | 0.5 µM | remaining signal | 101%
COc1cc(Cl)c(C(=O)N[C@@H](CN[C@H]2CC[C@@H](N)CC2)Cc2ccc(C#N)cc2)cc1-c1ccc(CN[C@H](C)c2ccc(C)cc2)o1 | enzyme activity | inhibitor |  |  | 1 µM | remaining activity | 94%
CC/C(=N\NC(=O)NCc1cccc(O)c1)c1ccc(O)c(C)c1O | enzyme activity | inhibitor |  |  | 0.1 µM | inhibition | 4%
COc1ccc2c(c1)O[C@H](c1ccc(OC)c(OC)c1)C[C@@H]2NC(=O)C1(c2ccc3c(c2)OC(F)(F)O3)CC1 | cell-free assay |  | competition with immobilised ligand |  | 1 µM | remaining binding | 100%
COc1cc(/C=C/C(=O)CC(=O)/C=C/c2ccc(O)c(OC)c2)ccc1O | enzyme activity | inhibitor |  |  | 1 µM | activity vs control | 101%
Cc1ccc(C(=O)Nc2ccc(CN3CCN(C)CC3)c(C(F)(F)F)c2)cc1C#Cc1cnc2cccnn12 | enzyme activity | inhibitor |  |  | 23.5 nM | remaining activity | 100%
Cc1noc([C@H]2C[C@@H](c3ccc(C(F)(F)F)cc3)CN(C(=O)N3CCS(=O)(=O)C3)C2)n1 | cell-free assay |  | competition with immobilised ligand |  | 1 µM | remaining binding | 100%
COc1cc(Nc2cnc(C#N)c(O[C@H](C)CN(C)C)n2)ncc1-c1cnn(C)c1 | enzyme activity | inhibitor | radiometric |  | 10 µM | remaining activity | 67%
CN1CC(Oc2cnc(C#N)cc2-c2ccn3nc(NC(=O)C4CC4)cc3c2)C1 | enzyme activity | inhibitor |  |  | 1 µM | inhibition | -2%
Cn1nc(C(F)(F)F)cc1-c1cnc(N2CCc3cc(S(=O)(=O)Nc4c(F)cc(Cl)cc4F)cc(N4CCCC4=O)c32)nc1 | cell-free assay |  | competition with immobilised ligand |  | 1 µM | remaining binding | 100%
O=C(Nc1cnn(-c2csc(C(=O)NC3COC3)c2)c1)Nc1c(F)cccc1Cl | enzyme activity | inhibitor |  |  | 5 µM | remaining activity | 91.1%
CCCOc1ccc(OC)c(F)c1C(=O)c1ccc(C(=O)N[C@@H]2CNC[C@H]2NC(=O)c2ccc3[nH]ncc3c2)cc1 | enzyme activity | inhibitor |  |  | 10 µM | remaining activity | 83%
CCN(CC)CCNC(=O)c1c(C)[nH]c(/C=C2\C(=O)Nc3ccc(F)cc32)c1C | enzyme activity | inhibitor |  |  | 0.3 µM | inhibition | 4%
O=C1Nc2ccc(Cl)cc2C1=Cc1cc(Cl)c(O)c(Cl)c1 | cell-free assay |  |  |  | 0.5 µM | remaining signal | 106%
